Laboratory results published in ChEMBL document CHEMBL1154537, “Synthesis and evaluation of pyrido-thieno-pyrimidines as potent and selective Cdc7 kinase inhibitors” (Bioorg Med Chem Lett, 2009).
pIC50, pKi: −log10 of the molar value. Calls of active or inactive are those of the source. The rule behind the calls is not given here.

How the values were obtained:
[1] = Solubility at pH 6.5; type: physicochemical; conditions: buffer
[2] = Permeability in human Caco-2 cells; type: ADME, cell-based; conditions: read-out: permeability
[3] = biological target: T1, CDC7/DBF4 (Cell division cycle 7-related protein kinase/Activator of S phase kinase) (Homo sapiens, UniProt O00311); assay: Inhibition of human recombinant Cdc7/Dbf4 by HTRF assay
T1 sequence (Q9UBU7 whole entry): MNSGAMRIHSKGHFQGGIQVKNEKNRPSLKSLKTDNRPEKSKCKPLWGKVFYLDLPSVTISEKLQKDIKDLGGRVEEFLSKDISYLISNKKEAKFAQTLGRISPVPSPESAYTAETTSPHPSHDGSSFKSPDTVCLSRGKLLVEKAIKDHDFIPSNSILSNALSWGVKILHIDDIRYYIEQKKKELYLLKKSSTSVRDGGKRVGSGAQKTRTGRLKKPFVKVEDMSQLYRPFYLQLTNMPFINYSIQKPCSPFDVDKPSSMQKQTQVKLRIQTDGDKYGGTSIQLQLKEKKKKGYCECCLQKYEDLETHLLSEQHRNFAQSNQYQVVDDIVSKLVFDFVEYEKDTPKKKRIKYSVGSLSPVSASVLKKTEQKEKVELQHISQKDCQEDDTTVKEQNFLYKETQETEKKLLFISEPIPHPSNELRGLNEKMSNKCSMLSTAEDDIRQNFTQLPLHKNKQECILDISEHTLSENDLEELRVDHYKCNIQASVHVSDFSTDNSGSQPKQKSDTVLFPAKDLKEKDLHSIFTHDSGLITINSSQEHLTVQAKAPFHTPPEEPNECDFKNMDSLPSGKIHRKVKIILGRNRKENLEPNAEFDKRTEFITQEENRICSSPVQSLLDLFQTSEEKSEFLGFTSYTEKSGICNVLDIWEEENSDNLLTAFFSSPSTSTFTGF
T1 sequence (O00311 whole entry): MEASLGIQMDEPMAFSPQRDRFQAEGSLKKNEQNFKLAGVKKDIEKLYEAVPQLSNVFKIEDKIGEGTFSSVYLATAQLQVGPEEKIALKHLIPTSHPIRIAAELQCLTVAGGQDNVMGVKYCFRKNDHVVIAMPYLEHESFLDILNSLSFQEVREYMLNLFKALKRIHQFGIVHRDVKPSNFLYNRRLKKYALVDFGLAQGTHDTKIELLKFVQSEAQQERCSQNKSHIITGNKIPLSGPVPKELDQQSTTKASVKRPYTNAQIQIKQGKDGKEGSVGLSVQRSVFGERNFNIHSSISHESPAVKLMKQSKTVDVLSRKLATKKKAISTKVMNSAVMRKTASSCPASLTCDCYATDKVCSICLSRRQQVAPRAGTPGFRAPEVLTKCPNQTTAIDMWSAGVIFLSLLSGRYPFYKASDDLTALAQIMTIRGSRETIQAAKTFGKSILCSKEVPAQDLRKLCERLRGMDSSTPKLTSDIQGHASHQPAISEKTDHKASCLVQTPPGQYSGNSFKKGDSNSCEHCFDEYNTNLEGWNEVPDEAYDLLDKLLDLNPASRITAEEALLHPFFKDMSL

[4] = biological target: T1, CDC7/DBF4 (Cell division cycle 7-related protein kinase/Activator of S phase kinase); assay: Inhibition of human recombinant Cdc7/Dbf4 by IMAP assay; type: protein-complex assay
[5] = biological target: Cyclin-dependent kinase 1/cyclin B1 (Homo sapiens, UniProt P06493); assay: Inhibition of human CDK1/Cyclin B by IMAP assay; type: protein-complex assay
Sequence of Cyclin-dependent kinase 1/cyclin B1 (P06493 whole entry): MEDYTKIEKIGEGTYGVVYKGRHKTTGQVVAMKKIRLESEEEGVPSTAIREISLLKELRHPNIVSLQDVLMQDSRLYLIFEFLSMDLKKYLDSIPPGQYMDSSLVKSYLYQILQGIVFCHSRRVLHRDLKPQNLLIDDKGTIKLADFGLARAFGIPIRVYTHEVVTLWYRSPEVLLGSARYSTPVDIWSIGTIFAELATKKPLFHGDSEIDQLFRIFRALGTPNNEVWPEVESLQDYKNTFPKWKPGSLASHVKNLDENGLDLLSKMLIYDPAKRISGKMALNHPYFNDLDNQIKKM
Sequence of Cyclin-dependent kinase 1/cyclin B1 (P14635 whole entry, further chain): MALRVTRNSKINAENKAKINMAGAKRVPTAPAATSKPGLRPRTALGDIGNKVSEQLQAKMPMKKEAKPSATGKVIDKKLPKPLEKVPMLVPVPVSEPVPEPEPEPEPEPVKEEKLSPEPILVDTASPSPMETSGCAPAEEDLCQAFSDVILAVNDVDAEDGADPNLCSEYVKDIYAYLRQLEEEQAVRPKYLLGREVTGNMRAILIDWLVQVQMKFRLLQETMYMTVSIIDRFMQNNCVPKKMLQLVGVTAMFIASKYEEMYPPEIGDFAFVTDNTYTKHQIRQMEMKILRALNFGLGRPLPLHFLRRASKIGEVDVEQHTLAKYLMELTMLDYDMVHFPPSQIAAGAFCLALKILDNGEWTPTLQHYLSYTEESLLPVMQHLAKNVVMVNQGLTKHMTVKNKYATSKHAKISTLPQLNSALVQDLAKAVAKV

[6] = biological target: Tyrosine-protein kinase Fyn (Homo sapiens, UniProt P06241); assay: Inhibition of human Fyn by IMAP assay
Sequence of Tyrosine-protein kinase Fyn (P06241 whole entry): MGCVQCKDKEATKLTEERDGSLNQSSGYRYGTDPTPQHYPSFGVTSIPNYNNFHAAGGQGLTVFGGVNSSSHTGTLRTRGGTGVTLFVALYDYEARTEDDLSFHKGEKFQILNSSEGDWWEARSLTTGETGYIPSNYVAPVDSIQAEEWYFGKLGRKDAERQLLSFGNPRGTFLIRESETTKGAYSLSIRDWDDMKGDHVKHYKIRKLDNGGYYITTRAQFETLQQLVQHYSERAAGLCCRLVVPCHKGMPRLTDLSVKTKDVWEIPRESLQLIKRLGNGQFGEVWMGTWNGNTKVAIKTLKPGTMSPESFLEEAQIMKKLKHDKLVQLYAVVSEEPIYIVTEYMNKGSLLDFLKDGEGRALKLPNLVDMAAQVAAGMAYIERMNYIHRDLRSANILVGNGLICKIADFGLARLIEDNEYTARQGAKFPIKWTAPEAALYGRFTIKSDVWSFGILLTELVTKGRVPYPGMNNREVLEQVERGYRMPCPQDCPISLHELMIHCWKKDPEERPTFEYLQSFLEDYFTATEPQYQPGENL

[7] = Inhibition of human PKA by IMAP assay
[8] = biological target: RAC-alpha serine/threonine-protein kinase (Homo sapiens, UniProt P31749); assay: Inhibition of human AKT by IMAP assay
Sequence of RAC-alpha serine/threonine-protein kinase (P31749 whole entry): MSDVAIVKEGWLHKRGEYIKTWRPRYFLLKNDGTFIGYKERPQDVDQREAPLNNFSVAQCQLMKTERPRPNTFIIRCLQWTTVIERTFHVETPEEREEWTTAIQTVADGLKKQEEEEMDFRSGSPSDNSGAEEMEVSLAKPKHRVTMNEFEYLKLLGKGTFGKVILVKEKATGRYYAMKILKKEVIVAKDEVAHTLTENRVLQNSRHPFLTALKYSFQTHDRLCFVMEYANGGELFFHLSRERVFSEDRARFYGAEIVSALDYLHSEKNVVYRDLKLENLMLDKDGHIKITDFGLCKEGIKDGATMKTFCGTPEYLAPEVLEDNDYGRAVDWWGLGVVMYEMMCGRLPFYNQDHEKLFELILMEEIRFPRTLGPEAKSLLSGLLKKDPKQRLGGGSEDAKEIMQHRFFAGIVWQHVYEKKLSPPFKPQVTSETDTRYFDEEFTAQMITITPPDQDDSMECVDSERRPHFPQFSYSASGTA

[9] = biological target: Protein kinase C delta type (Homo sapiens, UniProt Q05655); assay: Inhibition of human PKCdelta by IMAP assay
Sequence of Protein kinase C delta type (Q05655 whole entry): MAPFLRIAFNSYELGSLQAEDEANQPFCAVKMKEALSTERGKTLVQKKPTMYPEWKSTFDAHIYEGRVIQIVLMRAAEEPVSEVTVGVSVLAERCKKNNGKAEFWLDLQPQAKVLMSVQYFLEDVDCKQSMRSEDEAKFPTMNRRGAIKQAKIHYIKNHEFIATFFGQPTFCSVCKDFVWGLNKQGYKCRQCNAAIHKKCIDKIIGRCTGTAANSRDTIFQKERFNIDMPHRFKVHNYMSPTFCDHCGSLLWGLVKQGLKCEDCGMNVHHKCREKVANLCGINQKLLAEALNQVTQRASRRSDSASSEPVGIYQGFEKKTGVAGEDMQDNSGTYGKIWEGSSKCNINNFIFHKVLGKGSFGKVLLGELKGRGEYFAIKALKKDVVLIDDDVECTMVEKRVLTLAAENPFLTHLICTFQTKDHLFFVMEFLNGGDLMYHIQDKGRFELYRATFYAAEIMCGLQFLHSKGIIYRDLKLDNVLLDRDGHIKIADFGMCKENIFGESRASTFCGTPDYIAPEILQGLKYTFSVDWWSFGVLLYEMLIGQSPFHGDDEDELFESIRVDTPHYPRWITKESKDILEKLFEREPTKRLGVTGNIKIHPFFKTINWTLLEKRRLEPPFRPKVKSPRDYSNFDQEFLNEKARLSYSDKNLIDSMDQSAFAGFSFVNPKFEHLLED

[10] = biological target: T2, Serine/threonine-protein kinase Sgk1 (Homo sapiens, UniProt O00141); assay: Inhibition of human SGK by IMAP assay
T2 sequence (O00141 whole entry): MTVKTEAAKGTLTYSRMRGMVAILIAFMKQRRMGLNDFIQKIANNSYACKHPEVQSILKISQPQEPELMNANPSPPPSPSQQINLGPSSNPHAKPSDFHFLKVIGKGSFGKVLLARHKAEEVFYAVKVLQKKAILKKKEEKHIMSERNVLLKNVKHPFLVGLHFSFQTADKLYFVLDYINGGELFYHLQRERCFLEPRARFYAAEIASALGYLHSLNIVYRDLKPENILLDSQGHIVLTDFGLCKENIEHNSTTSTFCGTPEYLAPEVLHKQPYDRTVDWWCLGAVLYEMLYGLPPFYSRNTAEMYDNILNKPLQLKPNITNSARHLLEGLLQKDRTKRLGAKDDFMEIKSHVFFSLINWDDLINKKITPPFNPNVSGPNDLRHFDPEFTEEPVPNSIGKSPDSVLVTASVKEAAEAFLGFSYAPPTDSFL

[11] = biological target: Mitogen-activated protein kinase 1 (Homo sapiens, UniProt P28482); assay: Inhibition of human ERK2 by IMAP assay
Sequence of Mitogen-activated protein kinase 1 (P28482 whole entry): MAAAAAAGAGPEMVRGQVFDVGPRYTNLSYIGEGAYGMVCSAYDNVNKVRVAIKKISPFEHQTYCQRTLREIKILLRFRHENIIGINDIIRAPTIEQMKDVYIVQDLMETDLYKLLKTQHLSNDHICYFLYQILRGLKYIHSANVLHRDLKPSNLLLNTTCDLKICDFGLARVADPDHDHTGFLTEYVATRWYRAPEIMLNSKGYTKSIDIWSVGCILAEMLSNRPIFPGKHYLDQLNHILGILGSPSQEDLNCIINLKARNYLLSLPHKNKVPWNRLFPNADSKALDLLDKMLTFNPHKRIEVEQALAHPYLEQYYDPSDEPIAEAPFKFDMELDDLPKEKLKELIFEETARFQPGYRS

[12] = biological target: Cyclin-dependent kinase 2 (Homo sapiens, UniProt P24941); assay: Inhibition of human CDK2/Cyclin E by IMAP assay
HCT-116 = assay: Cytotoxicity against human HCT116 cells MTT assay; type: functional, cell-based
Procedure, shortened: (§1)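 MTT viability assay on human colon cancer cell lines exposed in vitro across a compound concentration range. IC50 was taken from the dose-response.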

[13] = Inhibition of human CDK4/Cyclin D by IMAP assay
RKO = assay: Cytotoxicity against human RKO cells MTT assay; type: functional, cell-based; procedure, shortened: as §1
[14] = biological target: Protein kinase C alpha type (Homo sapiens, UniProt P17252); assay: Inhibition of human PKCalpha by IMAP assay
[15] = biological target: CDC7/DBF4 (Cell division cycle 7-related protein kinase/Activator of S phase kinase) (Homo sapiens) (UniProt Q9UBU7+O00311); assay: Inhibition of Cdc7/Dbf4-mediated MCM2 phosphorylation in human HCT116 cells assessed as decrease in faster migration of protein at 20 uM after 18 hrs by Western blot analysis; type: cell-based; conditions: HCT-116
Sequence of CDC7/DBF4 (Cell division cycle 7-related protein kinase/Activator of S phase kinase) (Homo sapiens) (O00311 whole entry, looked up): as the sequence (O00311 whole entry) above
Sequence of CDC7/DBF4 (Cell division cycle 7-related protein kinase/Activator of S phase kinase) (Homo sapiens) (Q9UBU7 whole entry, looked up): as the sequence (Q9UBU7 whole entry) above
Procedure, shortened: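 HCT116 cells were arrested with 100 nM nocodazole for 16 h and mitotic cells were collected by shake-off and washed. The resulting G1 cells were incubated with 20 µM compound or DMSO for 18 h. MCM2 and phospho-MCM2 were read by Western blot.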

SW480 = assay: Cytotoxicity against human SW480 cells MTT assay; type: functional, cell-based; procedure, shortened: as §1
Ephrin type-B receptor 3 = biological target: T3, Ephrin type-B receptor 3 (Homo sapiens, UniProt P54753); assay: Inhibition of human EphB3 by IMAP assay
T3 sequence (P54753 whole entry): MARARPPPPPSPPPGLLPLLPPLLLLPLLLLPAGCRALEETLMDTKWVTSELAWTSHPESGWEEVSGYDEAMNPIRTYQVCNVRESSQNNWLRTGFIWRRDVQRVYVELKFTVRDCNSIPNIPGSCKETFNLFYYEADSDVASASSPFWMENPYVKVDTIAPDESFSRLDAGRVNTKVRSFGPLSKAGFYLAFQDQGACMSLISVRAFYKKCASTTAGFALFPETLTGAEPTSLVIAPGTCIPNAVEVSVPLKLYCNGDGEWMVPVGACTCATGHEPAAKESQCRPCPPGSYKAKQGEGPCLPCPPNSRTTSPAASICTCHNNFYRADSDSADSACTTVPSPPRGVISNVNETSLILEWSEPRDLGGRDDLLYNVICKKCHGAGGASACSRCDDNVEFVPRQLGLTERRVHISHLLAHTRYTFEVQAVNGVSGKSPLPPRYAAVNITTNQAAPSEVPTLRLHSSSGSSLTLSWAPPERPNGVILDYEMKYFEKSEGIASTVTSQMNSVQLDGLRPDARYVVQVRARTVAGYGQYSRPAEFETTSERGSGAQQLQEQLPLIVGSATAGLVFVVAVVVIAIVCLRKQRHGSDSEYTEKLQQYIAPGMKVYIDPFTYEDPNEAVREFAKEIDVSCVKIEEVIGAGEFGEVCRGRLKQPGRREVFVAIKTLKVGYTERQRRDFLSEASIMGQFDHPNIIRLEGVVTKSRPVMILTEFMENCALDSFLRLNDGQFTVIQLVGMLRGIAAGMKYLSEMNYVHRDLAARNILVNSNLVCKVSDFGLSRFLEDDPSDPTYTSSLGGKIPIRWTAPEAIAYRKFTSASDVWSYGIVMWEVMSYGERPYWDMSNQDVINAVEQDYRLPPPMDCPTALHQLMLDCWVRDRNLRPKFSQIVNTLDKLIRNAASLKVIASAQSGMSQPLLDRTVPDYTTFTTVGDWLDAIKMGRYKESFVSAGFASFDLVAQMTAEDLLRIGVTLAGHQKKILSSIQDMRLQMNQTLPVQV

SMILES | solubility [1] [µg/mL] | Papp [2] [×10⁻⁶ cm/s] | pIC50 [3] | pKi [4] | other results
Cc1nc2sc3c(N)ncnc3c2c(C)c1C | < 30 | > 20 | 7.40 | 8.40 | 
C=CCc1c(C)nc2sc3c(N)ncnc3c2c1C | < 30 | > 20 | 7.70 | 8.70 | pKi [5]: < 5.30; pKi [6]: < 5.30; pKi [7]: 5.96; pKi [8]: < 5.30; pKi [9]: < 5.30; pKi [10]: < 5.30; pKi [11]: < 5.30; pKi [12]: < 5.30; pIC50 (HCT-116): 5.08; pKi [13]: < 5.30; pIC50 (RKO): 5.18; pKi [14]: < 5.30; Activity [15]: Active; pIC50 (SW480): 5.02; pKi (Ephrin type-B receptor 3): < 5.30
Cc1cc(C)c2c(n1)sc1c(N(C)C)ncnc12 | < 30 | > 20 | < 4.52 | < 5.52 | 
CCc1c(C)nc2sc3c(N)ncnc3c2c1C | < 30 | > 20 | 8.00 | 9.00 | 
CCOC(=O)c1cc2c(nc1C)sc1c(N)ncnc12 | < 30 | > 20 | 5.00 | 6.00 | 
Cc1nc2sc3c(N)ncnc3c2c(C)c1Cc1ccccc1 | < 30 | > 20 | 5.70 | 6.70 | 
Nc1ncnc2c1sc1ncc(-c3ccccc3)cc12 | < 30 | > 20 | 5.05 | 6.05 | 
Cc1c2c(nc3sc4c(N)ncnc4c13)CCC2 | < 30 | > 20 | 7.30 | 8.30 | 

Continued, in another order:

solubility [1] [µg/mL] | Papp [2] [×10⁻⁶ cm/s] | pIC50 [3] | pKi [4] | SMILES | other results
< 30 | > 20 | 8.30 | 9.30 | Cc1nc2sc3c(N)ncnc3c2c2c1CCCC2 | 
< 30 | > 20 | 7.52 | 8.52 | Cc1nc2sc3c(N)ncnc3c2c2c1CCC2 | 
< 30 | > 20 | < 4.52 | < 5.52 | CNc1ncnc2c1sc1nc(C)cc(C)c12 | 
< 30 | > 20 | 5.40 | 6.40 | Nc1ncnc2c1sc1nc(C3CC3)cc(C(F)(F)F)c12 | 
< 30 | > 20 |  |  | Cc1cc(C)c2c(n1)sc1c(N)ncnc12 | 
< 30 | > 20 | < 4.52 | < 5.52 | Cc1cc(C)c2c(n1)sc1c(Nc3ccccc3)ncnc12 | 
< 30 | > 20 | 7.70 | 8.70 | Cc1c2c(nc3sc4c(N)ncnc4c13)CCCC2 | 
< 30 | > 20 | 4.92 | 5.92 | Nc1ncnc2c1sc1ncccc12 | 
